One data set has as its target Cholinesterase (Homo sapiens, UniProt P06276). The experiment in a line: Inhibition of human serum BuChE using butyrylthiocholine iodide as substrate preincubated for 20 mins prior to substrate addition by Ellman's method. Put shortly: (§1)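 Ellman method with acetylthiocholine iodide (AChE) or butyrylthiocholine iodide (BuChE) as substrate. Enzyme and inhibitor preincubated 20 min at 37 °C before substrate addition. Blanks without enzyme corrected for non-enzymatic hydrolysis. Five inhibitor concentrations giving 20-80% inhibition. IC50 from linear regression of % inhibition vs log final concentration. Mean of two or three independent measurements, each in triplicate.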

In data set [1] the target is T1, Acetylcholinesterase (Homo sapiens, UniProt P22303). In words: Inhibition of human recombinant AChE using acetylthiocholine iodide as substrate preincubated for 20 mins prior to substrate addition by Ellman's method. Put shortly:
as §1
(In general: In Ellman's method for cholinesterases, released thiocholine reacts with DTNB.)

Data set [2] in a line: Inhibition of amyloid beta (25 to 35) fibril formation at 10 uM incubated up to 6 hrs by UV-Vis spectrophotometric analysis. An outline of the steps: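 Aβ25-35 at 100 μM final, in 10 mM phosphate buffer pH 7.2, sonicated 1 min on addition. Compound added in MeOH at 10 μM final, with curcumin reference alongside. Polymerization followed by UV-vis at 190-380 nm over 0-6 h. Spectra of compound alone were subtracted. At least three independent runs.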

Data set [3] deals with SH-SY5Y. The experiment in a line: Neuroprotective activity in human SH-SY5Y cells assessed as inhibition of amyloid beta (25 to 35)-induced cytotoxicity at 30 uM after 3 hrs by MTT assay. It is filed as functional. Put shortly: (§2)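 SH-SY5Y cells in DMEM with 10% FBS were seeded at 3 × 10⁴/well for 24 h. They were exposed for 3 h at 37 °C to HFIP-pretreated unaggregated Aβ25-35 with or without compound (1–30 range). Viability was read by MTT (5 mg/mL, 2 h; isopropanol; 570/690 nm) as % of untreated control. Percentage protection is given at the highest concentration. Mean ± SD of at least two experiments.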
In general terms: Tetrazolium assays rely on reduction of a dye to a coloured formazan, in cell work by metabolically active cells.

In data set [4] the test system is SH-SY5Y. In words: Neuroprotective activity in human SH-SY5Y cells assessed as inhibition of amyloid beta (25 to 35)-induced cytotoxicity after 3 hrs by MTT assay. It is filed as functional, cell-based. Put shortly: as §2
In data set [5] the target is Amyloid-beta precursor protein (Homo sapiens) (UniProt P05067). In words: Inhibition of amyloid beta (25 to 35) binding to plasma membrane surface of human Sh-SY5Y cells at 30 uM after 30 mins by congo red-based spectrophotometry. It counts as cell-based. An outline of the steps:
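SH-SY5Y cells were seeded at 5 × 10³/well for 24 h, then given fresh medium with Aβ25-35 and compound for 10, 20 and 30 min. After two PBS washes, bound peptide was stained with Congo red in PBS for 20 min. Absorbance was read at 540 nm and expressed as % of untreated cells.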

Data set [6] has as its system SH-SY5Y. The experiment in a line: Neuroprotective effect in human SH-SY5Y cells assessed as inhibition of amyloid beta (25 to 35)-induced ROS production at 30 uM after 3 hrs by DHE-based fluorimetric analysis. It is filed as functional, cell-based. Put shortly:
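SH-SY5Y cells were seeded at 1 × 10⁴/well on culture slides for 24 h and treated with Aβ25-35 with or without compound for 3 h. ROS was measured with DHE loaded for 15 min in the dark, then 1 h in serum-free DMEM at 37 °C. Fluorescence microscopy covered four random fields of 50–100 cells each, scored as densitometry per cell versus untreated cells. Mean ± SD of three experiments.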

Data set [7] deals with T2, Cannabinoid receptor 1 (Homo sapiens, UniProt P21554). The experiment in a line: Displacement of [3H]CP-55940 from human recombinant CB1 receptor expressed in HEK293 cells after 90 mins. It is filed as cell-based. Put shortly: (§3)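 Membranes from HEK-293 cells stably expressing human recombinant CB1 (Bmax 2.5 pmol/mg) or CB2 (Bmax 4.7 pmol/mg). Incubated with [3H]-CP-55,940 (CB1 0.14 nM, Kd 0.18 nM; CB2 0.084 nM, Kd 0.31 nM) and increasing compound concentrations for 90 min at 30 °C. Non-specific binding defined with 10 […] 55212-2. IC50 by non-linear regression, converted to Ki by Cheng-Prusoff. Means of at least n = 3.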

Data set [8] deals with T3, Cannabinoid receptor 2 (Homo sapiens, UniProt P34972). The experiment in a line: Displacement of [3H]CP-55940 from human recombinant CB2 receptor expressed in HEK293 cells after 90 mins. It is filed as cell-based. An outline of the steps:
as §3
Background: Loss of bound radioactivity is the signal in a displacement assay; it reports binding, not function.

Data set [9] has as its target T2, Cannabinoid receptor 1. In words: Displacement of [3H]CP-55940 from human recombinant CB1 receptor expressed in HEK293 cells at 25 uM after 90 mins. It counts as cell-based. Put shortly:
(§4)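 Membranes from HEK-293 cells stably expressing human recombinant CB1 or CB2 were incubated with [³H]-CP-55,940 (0.14 nM for CB1; 0.084 nM for CB2) plus test compound for 90 min at 30 °C. Non-specific binding was defined with WIN 55212-2. Percent displacement of bound radioligand at the maximum tested concentration is reported. At least n = 3 experiments.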

Data set [10] has as its target T3, Cannabinoid receptor 2. In words: Displacement of [3H]CP-55940 from human recombinant CB2 receptor expressed in HEK293 cells at 25 uM after 90 mins. It is filed as cell-based. An outline of the steps:
as §4

Data set [11] can be described thus: Induction of amyloid beta (25 to 35) fibril formation at 10 uM incubated up to 6 hrs by UV-Vis spectrophotometry. An outline of the steps:
(§5)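 Aβ25-35, sonicated 1 min, was mixed in 10 mM phosphate buffer (pH 7.2) with compound added in MeOH, on ice. Polymerization was followed by UV-visible spectroscopy at 190–380 nm over 0–6 h. Compound-alone spectra were subtracted, and peptide-alone and curcumin controls were run in parallel. IC50 (0.1–50 range) came from a sigmoidal least-squares fit. At least three independent runs.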

Data set [12] concerns the target T2, Cannabinoid receptor 1. The experiment in a line: Displacement of [3H]CP-55940 from human recombinant CB1 receptor expressed in HEK293 cells at 10 uM after 90 mins. It is filed as cell-based. Put shortly:
as §4

In data set [13] the target is T3, Cannabinoid receptor 2. In words: Displacement of [3H]CP-55940 from human recombinant CB2 receptor expressed in HEK293 cells at 10 uM after 90 mins. It is filed as cell-based.
The target of data set [14] is T1, Acetylcholinesterase. The experiment in a line: Pseudo-irreversible inhibition of human recombinant AChE using acetylthiocholine iodide as substrate preincubated for 20 mins prior to substrate addition by Ellman's method.
The target of data set [15] is T1, Acetylcholinesterase. In words: Ratio of rivastigmine IC50 to compound IC50 for human recombinant AChE.
Data set [16] can be described thus: Inhibition of amyloid beta (25 to 35) fibril formation incubated up to 6 hrs by UV-Vis spectrophotometric analysis. An outline of the steps: as §5
Data set [17] can be described thus: Ratio of curcumin IC50 to compound IC50 for amyloid beta (25 to 35).

The source made the active and inactive calls. The calls are words filed in the database; no cut-off is given here.

Sequence of Cholinesterase (P06276 whole entry): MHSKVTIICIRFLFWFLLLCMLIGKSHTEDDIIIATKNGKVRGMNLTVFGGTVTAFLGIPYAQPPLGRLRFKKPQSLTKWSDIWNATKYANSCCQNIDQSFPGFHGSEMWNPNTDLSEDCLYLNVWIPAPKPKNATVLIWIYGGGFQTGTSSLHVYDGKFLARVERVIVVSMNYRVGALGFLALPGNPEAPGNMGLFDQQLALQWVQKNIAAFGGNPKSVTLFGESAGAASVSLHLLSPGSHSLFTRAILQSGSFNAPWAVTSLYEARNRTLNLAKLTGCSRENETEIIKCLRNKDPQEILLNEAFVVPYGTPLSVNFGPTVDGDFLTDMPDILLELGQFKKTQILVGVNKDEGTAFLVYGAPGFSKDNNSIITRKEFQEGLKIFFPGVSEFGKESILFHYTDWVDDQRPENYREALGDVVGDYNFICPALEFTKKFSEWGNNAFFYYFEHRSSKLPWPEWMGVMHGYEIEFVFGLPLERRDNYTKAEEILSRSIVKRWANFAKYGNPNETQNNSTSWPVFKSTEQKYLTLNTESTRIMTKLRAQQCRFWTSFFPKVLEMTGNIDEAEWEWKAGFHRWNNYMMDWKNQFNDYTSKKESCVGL
T2 sequence (P21554 whole entry): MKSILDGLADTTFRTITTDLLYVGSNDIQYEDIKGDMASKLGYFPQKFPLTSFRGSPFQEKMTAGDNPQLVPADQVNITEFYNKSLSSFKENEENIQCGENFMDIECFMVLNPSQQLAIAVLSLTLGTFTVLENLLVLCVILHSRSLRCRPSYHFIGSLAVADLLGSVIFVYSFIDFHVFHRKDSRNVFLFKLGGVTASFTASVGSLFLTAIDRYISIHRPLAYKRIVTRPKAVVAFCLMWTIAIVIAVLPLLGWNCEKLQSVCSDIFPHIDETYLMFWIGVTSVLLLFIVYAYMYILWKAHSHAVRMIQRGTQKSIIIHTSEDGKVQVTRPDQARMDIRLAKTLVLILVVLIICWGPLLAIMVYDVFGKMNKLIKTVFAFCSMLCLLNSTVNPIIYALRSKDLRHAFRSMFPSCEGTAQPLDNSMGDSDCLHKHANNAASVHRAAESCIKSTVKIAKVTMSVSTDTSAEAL
T3 sequence (P34972 whole entry): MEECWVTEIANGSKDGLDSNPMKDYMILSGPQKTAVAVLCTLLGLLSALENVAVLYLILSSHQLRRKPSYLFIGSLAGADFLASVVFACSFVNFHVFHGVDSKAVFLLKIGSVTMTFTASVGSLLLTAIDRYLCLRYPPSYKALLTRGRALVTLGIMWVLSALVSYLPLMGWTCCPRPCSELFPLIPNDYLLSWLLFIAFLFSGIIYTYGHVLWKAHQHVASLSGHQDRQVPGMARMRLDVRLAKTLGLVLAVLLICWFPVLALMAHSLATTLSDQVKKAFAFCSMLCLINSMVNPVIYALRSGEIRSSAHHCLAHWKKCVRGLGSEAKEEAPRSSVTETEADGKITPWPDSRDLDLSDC
T1 sequence (P22303 whole entry): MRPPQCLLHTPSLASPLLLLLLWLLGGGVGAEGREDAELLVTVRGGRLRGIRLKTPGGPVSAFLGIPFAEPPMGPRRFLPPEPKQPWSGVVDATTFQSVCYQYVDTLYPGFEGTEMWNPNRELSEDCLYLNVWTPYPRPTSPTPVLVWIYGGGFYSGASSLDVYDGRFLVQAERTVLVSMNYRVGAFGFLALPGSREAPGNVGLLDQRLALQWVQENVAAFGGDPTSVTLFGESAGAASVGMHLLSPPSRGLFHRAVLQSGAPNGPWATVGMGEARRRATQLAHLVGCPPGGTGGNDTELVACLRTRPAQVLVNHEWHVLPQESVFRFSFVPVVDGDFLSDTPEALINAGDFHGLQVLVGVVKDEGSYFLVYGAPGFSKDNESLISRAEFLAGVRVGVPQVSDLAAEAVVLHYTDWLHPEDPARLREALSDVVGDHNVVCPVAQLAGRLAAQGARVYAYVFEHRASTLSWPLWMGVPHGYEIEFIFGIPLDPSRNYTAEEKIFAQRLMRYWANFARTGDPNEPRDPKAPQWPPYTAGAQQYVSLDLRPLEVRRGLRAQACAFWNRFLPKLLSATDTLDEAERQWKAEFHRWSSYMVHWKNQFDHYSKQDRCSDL
Sequence of Amyloid-beta precursor protein (Homo sapiens) (P05067 whole entry): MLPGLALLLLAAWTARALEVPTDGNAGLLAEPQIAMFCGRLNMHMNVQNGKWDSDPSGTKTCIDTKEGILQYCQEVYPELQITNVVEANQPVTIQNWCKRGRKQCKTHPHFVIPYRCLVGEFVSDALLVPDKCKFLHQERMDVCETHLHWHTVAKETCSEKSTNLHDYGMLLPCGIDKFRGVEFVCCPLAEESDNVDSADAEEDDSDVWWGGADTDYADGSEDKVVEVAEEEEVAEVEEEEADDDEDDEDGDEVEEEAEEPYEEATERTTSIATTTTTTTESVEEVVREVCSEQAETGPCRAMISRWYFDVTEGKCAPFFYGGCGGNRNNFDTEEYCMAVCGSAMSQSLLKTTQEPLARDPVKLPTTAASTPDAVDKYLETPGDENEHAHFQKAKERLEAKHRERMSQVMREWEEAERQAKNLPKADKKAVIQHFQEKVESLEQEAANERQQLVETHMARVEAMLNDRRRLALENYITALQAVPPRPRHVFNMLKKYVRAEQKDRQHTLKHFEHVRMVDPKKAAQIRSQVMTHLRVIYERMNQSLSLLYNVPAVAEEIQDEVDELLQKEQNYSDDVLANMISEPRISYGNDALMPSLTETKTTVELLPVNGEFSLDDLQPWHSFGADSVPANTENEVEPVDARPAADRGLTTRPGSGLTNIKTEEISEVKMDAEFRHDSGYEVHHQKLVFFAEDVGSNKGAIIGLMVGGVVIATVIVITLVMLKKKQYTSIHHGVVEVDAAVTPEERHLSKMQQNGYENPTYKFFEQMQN

Consider `Cc1cccc(C(=O)c2c(-c3cccc(OCCCCCCCN(C)Cc4ccccc4)c3)oc3ccccc23)c1`, for which the IC50 is 0.4 µM at Cholinesterase and 102 µM at Acetylcholinesterase [1] (read-out: IC50). The inhibition in [2] was 48%; with SH-SY5Y [4], “Dose-dependent effect”. The inhibition at 30 µM with SH-SY5Y [3] came out at 46.2%. Also, the inhibition result (in data set [5]; in the data set with SH-SY5Y [6]) was “Active” in each case. Also, the outcome on Cannabinoid receptor 1 [7] and at Cannabinoid receptor 2 [8] was inactive.

Consider `CN(CCCCCCCOc1ccc(-c2oc3ccccc3c2C(=O)c2ccc(-c3ccccc3)cc2)cc1)Cc1ccccc1`, for which the IC50 was 88.9 µM on Cholinesterase and “Not Active” at Acetylcholinesterase [1]. Further, the EC50 is 7.74 µM at Cannabinoid receptor 1 [7] and 7.06 µM on Cannabinoid receptor 2 [8]. The results for the Ki at Cannabinoid receptor 1 [7] and on Cannabinoid receptor 2 [8] were 3.12 µM and 1.79 µM, respectively. Moreover, the Activity on Cannabinoid receptor 1 [9] stood at 80%; on Cannabinoid receptor 2 [10] it was 86%.

With `CN(CCCCCCCOc1ccc(-c2oc3ccccc3c2C(=O)c2c3ccccc3cc3ccccc23)cc1)Cc1ccccc1`, the IC50 against Cholinesterase stood at 81.2 µM; at Acetylcholinesterase [1] (read-out: IC50), 67.7 µM. Besides, the Activity entry was “Toxic” in data set [11], 30.3% on Cannabinoid receptor 1 [12] and 9.87% at Cannabinoid receptor 2 [13]. Further, the EC50 on Cannabinoid receptor 1 [7] and on Cannabinoid receptor 2 [8] was over 10 µM throughout. Further, the Ki on Cannabinoid receptor 1 [7] and at Cannabinoid receptor 2 [8] was over 10 µM throughout.

As to `CNC(=O)Oc1cccc(CN(C)CCCCCCCOc2ccc(-c3oc4ccccc4c3C(=O)c3ccc(C)cc3)cc2)c1`, the IC50 at Cholinesterase is 0.88 µM; at Acetylcholinesterase [1] (read-out: IC50), 0.34 µM. For the same compound, on Acetylcholinesterase [14], the inhibition result was “Active”. Moreover, at Acetylcholinesterase [15], the Ratio IC50 was 1.

With `CN(CCCCCCCOc1cccc(-c2cc3ccccc3o2)c1)Cc1ccccc1`, the values for the IC50 (against Cholinesterase; on Acetylcholinesterase [1]; in data set [16]) were 3 µM, “Not Active” and 3.9 µM, respectively. The inhibition in [2] turned out to be 81%. In [17], the Ratio IC50 was 2.5.

Turning to `CN(CCCCCCCOc1cccc(-c2oc3ccccc3c2C(=O)c2ccccc2)c1)Cc1ccccc1`, the values for the IC50 against Cholinesterase and at Acetylcholinesterase [1] (read-out: IC50) were 2.88 µM and 0.24 µM, respectively. Further, the inhibition in data set [2] was 35%; with SH-SY5Y [4], “Dose-dependent effect”. Further, the inhibition at 30 µM in the data set on SH-SY5Y [3] turned out to be 48.4%. The inhibition result (in data set [5]; in the data set with SH-SY5Y [6]) was “Active” throughout. Besides, the result on Cannabinoid receptor 1 [7] and on Cannabinoid receptor 2 [8] was inactive.

As a reminder, the IC50 is the concentration needed to halve the response being measured. What is called inhibition is how much of the control response was suppressed. The EC50 is the midpoint of the concentration-response curve. For orientation: Ki means the dissociation constant of the complex between target and ligand, obtained from inhibition or displacement.

(Values after ChEMBL document CHEMBL2157903, “2-Arylbenzofuran-based molecules as multipotent Alzheimer's disease modifying agents” (Eur J Med Chem, 2012).)
